The target in series [1] is T1, CYP2C19 (Homo sapiens, UniProt P33261). As to the kind of experiment: Inhibition of human CYP2C19 expressed in baculovirus-infected insect microsomes at 10 uM. It is filed as ADME, Microsome. In a few lines:
(§1)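 Recombinant human CYP1A2, 2B6, 2C9, 2C19, 2D6 or 3A4 in baculovirus-infected insect microsomes (Supersomes), run per manufacturer's protocol. Inhibitor at 1 and 10 μM; percent inhibition is the mean of two experiments.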

For series [2], the target named is T2, CYP2C9 (Homo sapiens, UniProt P11712). As to the kind of experiment: Inhibition of human CYP2C9 expressed in baculovirus-infected insect microsomes at 1 uM. It is filed as ADME, Microsome. Put shortly:
as §1

The target in series [3] is T2, CYP2C9. In words: Inhibition of human CYP2C9 expressed in baculovirus-infected insect microsomes at 10 uM. It is filed as ADME, Microsome. In a few lines: as §1
Series [4] concerns the target T3, CYP1A2 (Homo sapiens, UniProt P05177).
T3 sequence (P05177 whole entry): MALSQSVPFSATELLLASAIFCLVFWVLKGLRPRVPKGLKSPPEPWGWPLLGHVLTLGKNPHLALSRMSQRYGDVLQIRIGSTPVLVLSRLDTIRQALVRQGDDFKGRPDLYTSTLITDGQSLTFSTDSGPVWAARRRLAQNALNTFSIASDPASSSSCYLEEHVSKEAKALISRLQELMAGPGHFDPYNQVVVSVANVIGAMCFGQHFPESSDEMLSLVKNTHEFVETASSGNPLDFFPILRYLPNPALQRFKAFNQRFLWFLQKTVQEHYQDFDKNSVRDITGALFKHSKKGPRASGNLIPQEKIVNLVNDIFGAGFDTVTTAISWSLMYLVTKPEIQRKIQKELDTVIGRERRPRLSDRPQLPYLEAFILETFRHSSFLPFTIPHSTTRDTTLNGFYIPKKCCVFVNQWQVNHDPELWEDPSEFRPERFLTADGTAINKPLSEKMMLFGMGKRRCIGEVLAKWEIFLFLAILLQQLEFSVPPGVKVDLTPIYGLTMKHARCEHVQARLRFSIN
As to the kind of experiment: Inhibition of human CYP1A2 expressed in baculovirus-infected insect microsomes at 1 uM. It counts as ADME, Microsome. Put shortly:
as §1

The target in series [5] is T4, Cytochrome P450 11B2, mitochondrial (Homo sapiens, UniProt P19099).
T4 sequence (P19099 whole entry): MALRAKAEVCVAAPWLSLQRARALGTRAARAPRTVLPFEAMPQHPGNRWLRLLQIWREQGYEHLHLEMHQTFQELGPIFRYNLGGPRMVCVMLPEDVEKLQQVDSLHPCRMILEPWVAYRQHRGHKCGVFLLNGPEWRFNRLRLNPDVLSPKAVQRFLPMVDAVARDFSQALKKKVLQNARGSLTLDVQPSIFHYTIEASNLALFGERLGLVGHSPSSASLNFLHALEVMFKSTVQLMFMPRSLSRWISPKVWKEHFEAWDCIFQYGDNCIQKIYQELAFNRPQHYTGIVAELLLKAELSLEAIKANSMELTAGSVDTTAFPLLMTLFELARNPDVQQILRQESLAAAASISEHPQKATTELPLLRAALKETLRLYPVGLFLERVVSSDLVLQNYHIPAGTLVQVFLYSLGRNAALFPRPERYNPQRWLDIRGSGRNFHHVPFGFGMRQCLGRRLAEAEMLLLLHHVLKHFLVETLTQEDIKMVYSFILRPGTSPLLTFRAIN
In words: Inhibition of human CYP11B2 expressed in hamster V79 MZh cells assessed as conversion of [4-14C]-11-deoxycorticosterone substrate at 500 nM by HPTLC assay. It counts as cell-based. To be noted: V79MZh. Put shortly:
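V79 MZh cells expressing human CYP11B2 given [4-14C]-11-deoxycorticosterone, 100 nM, with inhibitor at a single 500 nM concentration. Ethyl acetate extraction, then HPTLC/phosphoimager readout of conversion. Percent inhibition is the mean of at least three experiments.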

In series [6] the target is T5, CYP3A4 (Homo sapiens, UniProt P08684). In words: Inhibition of human CYP3A4 expressed in baculovirus-infected insect microsomes at 1 uM. It counts as ADME, Microsome. In a few lines: as §1
For series [7], the target named is T4, Cytochrome P450 11B2, mitochondrial. In words: Inhibition of human CYP11B2 expressed in hamster V79 MZh cells assessed as conversion of [4-14C]-11-deoxycorticosterone substrate by HPTLC assay. It is filed as cell-based. In a few lines:
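Hamster V79 MZh fibroblasts expressing human CYP11B2 incubated with [4-14C]-11-deoxycorticosterone (100 nM) and inhibitor at ≥3 concentrations; reaction stopped with ethyl acetate, steroids extracted after shaking and centrifugation (10000g, 2 min). Substrate conversion read by HPTLC with phosphoimaging.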

Series [8] has as its target T3, CYP1A2. In words: Inhibition of human CYP1A2 expressed in baculovirus-infected insect microsomes at 10 uM. It counts as ADME, Microsome. Put shortly:
as §1

Series [9] addresses T6, CYP17 (Homo sapiens, UniProt P05093).
T6 sequence (P05093 whole entry): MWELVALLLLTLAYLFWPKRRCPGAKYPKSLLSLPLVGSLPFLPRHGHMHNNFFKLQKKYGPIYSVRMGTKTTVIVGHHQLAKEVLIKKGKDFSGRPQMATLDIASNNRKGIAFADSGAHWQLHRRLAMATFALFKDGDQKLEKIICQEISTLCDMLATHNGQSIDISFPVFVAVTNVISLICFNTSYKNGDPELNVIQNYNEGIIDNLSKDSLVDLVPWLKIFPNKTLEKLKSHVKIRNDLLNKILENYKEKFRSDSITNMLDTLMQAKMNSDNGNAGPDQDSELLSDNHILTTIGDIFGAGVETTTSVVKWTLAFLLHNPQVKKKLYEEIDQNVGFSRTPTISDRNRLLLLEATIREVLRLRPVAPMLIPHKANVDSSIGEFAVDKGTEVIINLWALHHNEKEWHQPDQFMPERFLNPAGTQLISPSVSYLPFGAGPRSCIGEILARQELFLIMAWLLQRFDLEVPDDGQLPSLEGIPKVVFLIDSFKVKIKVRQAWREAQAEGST
In words: Inhibition of human CYP17 expressed in Escherichia coli using progesterone substrate at 2 uM. Particulars: recombinant human CYP17 expressed in Escherichia coli, probe progesterone. Put shortly: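 50000g sediment of E. coli homogenate recombinantly expressing human CYP17. Progesterone substrate at 25 μM, inhibitor tested at 2 μM.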

Series [10] addresses T1, CYP2C19. In words: Inhibition of human CYP2C19 expressed in baculovirus-infected insect microsomes at 1 uM. It is filed as ADME, Microsome. Put shortly:
as §1

For series [11], the target named is T5, CYP3A4. As to the kind of experiment: Inhibition of human CYP3A4 expressed in baculovirus-infected insect microsomes at 10 uM. It is filed as ADME, Microsome. In a few lines: as §1
The target in series [12] is T7, Cytochrome P450 11B1, mitochondrial (Homo sapiens, UniProt P15538).
T7 sequence (P15538 whole entry): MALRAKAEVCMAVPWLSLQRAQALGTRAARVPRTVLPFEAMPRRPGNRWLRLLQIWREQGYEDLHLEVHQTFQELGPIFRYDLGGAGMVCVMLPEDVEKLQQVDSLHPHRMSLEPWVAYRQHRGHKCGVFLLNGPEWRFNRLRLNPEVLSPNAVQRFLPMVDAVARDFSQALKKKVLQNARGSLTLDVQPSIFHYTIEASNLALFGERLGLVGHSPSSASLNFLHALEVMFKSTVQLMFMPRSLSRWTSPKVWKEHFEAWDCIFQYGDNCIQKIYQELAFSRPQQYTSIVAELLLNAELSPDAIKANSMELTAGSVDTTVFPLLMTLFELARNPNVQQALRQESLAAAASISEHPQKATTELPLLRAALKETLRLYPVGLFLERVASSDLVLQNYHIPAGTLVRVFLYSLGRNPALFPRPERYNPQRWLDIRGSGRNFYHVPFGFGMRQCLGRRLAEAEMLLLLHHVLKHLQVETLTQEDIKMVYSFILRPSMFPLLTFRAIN
As to the kind of experiment: Inhibition of human CYP11B1 expressed in hamster V79 MZh cells assessed as conversion of [4-14C]-11-deoxycorticosterone substrate by HPTLC assay. It is filed as cell-based. In a few lines: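 V79 MZh hamster fibroblasts stably expressing human CYP11B1 or CYP11B2 incubated with [4-14C]-11-deoxycorticosterone, 100 nM, plus inhibitor at ≥3 concentrations. Reaction stopped with ethyl acetate, steroids extracted into the organic phase, and substrate conversion quantified by HPTLC with phosphoimaging. IC50 is the mean of at least three experiments.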

Series [13] is filed under the species Homo sapiens. As to the kind of experiment: Selectivity ratio of IC50 for human CYP11B1 to IC50 for human CYP11B2. In a few lines: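 Ratio of IC50 values from V79 MZh cell assays for human CYP11B1 and CYP11B2, IC50 CYP11B1/IC50 CYP11B2. Both assays used [4-14C]-11-deoxycorticosterone, 100 nM, inhibitor at ≥3 concentrations and HPTLC/phosphoimager readout of conversion.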

T2 sequence (P11712 whole entry): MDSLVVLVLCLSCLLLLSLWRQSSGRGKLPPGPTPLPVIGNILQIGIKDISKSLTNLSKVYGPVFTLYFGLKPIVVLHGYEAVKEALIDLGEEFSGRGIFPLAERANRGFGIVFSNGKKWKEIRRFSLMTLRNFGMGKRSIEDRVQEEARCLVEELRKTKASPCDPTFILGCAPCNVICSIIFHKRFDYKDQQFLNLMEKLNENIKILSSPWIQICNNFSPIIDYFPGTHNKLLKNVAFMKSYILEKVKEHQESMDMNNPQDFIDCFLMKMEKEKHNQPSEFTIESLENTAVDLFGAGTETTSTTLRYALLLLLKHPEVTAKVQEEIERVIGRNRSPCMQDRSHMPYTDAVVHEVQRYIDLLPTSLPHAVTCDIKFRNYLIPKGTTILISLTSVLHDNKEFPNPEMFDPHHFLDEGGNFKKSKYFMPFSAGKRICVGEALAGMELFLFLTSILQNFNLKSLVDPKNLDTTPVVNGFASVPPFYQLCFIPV
T5 sequence (P08684 whole entry): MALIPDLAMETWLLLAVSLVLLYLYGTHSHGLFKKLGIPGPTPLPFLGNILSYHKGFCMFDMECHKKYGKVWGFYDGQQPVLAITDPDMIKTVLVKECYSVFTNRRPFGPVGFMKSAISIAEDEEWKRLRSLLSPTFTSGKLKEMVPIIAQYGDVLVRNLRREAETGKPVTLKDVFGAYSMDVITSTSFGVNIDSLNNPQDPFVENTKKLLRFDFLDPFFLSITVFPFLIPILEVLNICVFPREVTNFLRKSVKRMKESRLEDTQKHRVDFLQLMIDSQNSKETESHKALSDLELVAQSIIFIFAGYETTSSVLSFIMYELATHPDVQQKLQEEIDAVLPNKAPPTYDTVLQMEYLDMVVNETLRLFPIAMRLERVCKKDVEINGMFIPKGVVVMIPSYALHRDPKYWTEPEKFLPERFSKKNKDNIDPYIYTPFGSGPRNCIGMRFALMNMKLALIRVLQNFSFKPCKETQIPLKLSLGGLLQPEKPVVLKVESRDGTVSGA
T1 sequence (P33261 whole entry): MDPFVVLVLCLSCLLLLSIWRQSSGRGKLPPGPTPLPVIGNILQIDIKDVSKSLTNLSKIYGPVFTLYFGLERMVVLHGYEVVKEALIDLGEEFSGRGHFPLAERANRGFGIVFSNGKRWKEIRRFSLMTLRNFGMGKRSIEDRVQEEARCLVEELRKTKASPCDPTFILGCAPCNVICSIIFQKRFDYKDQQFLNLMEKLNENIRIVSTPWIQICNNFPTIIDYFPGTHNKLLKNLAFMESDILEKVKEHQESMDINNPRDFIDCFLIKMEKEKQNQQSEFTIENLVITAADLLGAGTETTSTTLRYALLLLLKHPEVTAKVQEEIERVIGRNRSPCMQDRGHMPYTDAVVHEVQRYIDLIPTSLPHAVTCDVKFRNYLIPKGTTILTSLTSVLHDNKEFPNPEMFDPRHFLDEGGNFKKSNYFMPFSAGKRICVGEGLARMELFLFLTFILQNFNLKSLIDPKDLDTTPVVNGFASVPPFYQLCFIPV

With `COc1cncc(-c2cc3c4c(c2)CCC(=O)N4CCC3)c1`, the inhibition at 10 µM came to 61% in series [1], 63% in [3], 87% in series [8] and 24% in [11]. Further, the inhibition at 1 µM in [2] stood at 34%; in series [4] it was 47%; in series [6], 12%; in series [10] it was 11%. In series [5], the inhibition at 0.5 µM amounted to 95%. Moreover, the IC50 is 0.0009 µM in series [7] and 0.545 µM in series [12]. The inhibition at 2 µM in series [9] was less than 5%.
Turning to `O=C1CCc2cc(-c3cncc4ccccc34)cc3c2N1CCC3`, the inhibition at 10 µM in [1] is 96%; in series [3], 97%; in series [8], 63%; in series [11] it was less than 5%. The inhibition at 1 µM in series [2] was 73%; in [4], 24%; in series [6], less than 5%; in series [10] it was 67%. Moreover, the inhibition at 0.5 µM in series [5] amounted to 95%. Besides, the IC50 in [7] amounted to 0.0002 µM; in [12], 0.034 µM. Also, the inhibition at 2 µM in series [9] is 5%. The Ratio IC50 in series [13] was 170.

The record behind these values is ChEMBL document CHEMBL1765045, “Fine-tuning the selectivity of aldosterone synthase inhibitors: structure-activity and structure-selectivity insights from studies of heteroaryl substituted 1,2,5,6-tetrahydropyrrolo[3,2,1-ij]quinolin-4-one derivatives” (J Med Chem, 2011).
